Key:
SETD2 [1] = biological target: T1, SETD2 (Homo sapiens, UniProt Q9BYW2); assay: Kinetics analysis of SETD2-catalyzed methylation; format: biochemical
T1 sequence (Q9BYW2 1347-1711): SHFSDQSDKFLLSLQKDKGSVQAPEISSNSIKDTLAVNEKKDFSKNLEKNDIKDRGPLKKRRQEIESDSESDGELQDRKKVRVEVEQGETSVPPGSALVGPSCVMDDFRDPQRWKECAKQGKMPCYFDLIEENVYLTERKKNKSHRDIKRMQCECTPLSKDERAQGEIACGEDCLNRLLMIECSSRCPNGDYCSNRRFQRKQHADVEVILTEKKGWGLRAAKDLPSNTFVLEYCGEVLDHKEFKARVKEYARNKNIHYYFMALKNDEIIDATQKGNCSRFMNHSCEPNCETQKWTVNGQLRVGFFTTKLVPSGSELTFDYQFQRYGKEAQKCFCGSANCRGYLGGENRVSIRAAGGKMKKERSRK

DOT1L = details: read-out: in vitro IC50 on DOT1L; cited from earlier work
SET7/9 = biological target: T2, SET7/9 (Homo sapiens, UniProt Q8WTS6); assay: Filter-paper methylation assay, IC50 against SET7/9; format: biochemical
T2 sequence (Q8WTS6 1-366): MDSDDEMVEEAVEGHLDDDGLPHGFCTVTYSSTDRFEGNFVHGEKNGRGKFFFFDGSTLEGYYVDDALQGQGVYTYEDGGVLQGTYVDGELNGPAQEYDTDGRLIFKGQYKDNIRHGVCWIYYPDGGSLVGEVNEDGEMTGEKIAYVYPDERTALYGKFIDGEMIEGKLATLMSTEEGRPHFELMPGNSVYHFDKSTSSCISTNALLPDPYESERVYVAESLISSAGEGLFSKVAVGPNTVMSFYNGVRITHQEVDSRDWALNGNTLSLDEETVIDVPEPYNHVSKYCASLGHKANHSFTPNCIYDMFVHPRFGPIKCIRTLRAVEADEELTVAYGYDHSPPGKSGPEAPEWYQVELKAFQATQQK
Procedure, shortened: (§1)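 Radiometric filter-paper assay: the methyl group from [3H-Me]-SAM is transferred to a peptide substrate, the peptide is captured by filter binding, and radioactivity is counted by scintillation. For SETD2, both SAM and peptide were below their Km. IC50 was obtained by fitting percent inhibition against inhibitor concentration.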

SETD2 [2] = biological target: T1, SETD2; assay: Filter-paper methylation assay with [3H-Me]-SAM, IC50 against SETD2; format: biochemical; details: for preference to SETD2 over other examined methyltransferases: panel of 15 human methyltransferases
Procedure, shortened: as §1

GLP = biological target: T3, GLP (Homo sapiens, UniProt Q9H9B1); assay: Filter-paper methylation assay, IC50 against GLP; format: biochemical; details: read-out: IC50 for GLP
T3 sequence (Q9H9B1 982-1266): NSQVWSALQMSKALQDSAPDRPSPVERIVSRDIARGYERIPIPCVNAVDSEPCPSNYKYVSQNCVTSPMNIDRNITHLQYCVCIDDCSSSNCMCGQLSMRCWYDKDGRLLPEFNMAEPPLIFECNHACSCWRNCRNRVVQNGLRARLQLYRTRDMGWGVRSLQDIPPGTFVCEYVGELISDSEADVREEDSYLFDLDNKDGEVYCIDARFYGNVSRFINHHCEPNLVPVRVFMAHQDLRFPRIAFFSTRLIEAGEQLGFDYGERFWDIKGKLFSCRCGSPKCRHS
Procedure, shortened: as §1

G9a = biological target: T4, G9a (Homo sapiens, UniProt Q96KQ7); assay: Filter-paper methylation assay, IC50 against G9a; format: biochemical; details: read-out: IC50 for G9a
T4 sequence (Q96KQ7 913-1193): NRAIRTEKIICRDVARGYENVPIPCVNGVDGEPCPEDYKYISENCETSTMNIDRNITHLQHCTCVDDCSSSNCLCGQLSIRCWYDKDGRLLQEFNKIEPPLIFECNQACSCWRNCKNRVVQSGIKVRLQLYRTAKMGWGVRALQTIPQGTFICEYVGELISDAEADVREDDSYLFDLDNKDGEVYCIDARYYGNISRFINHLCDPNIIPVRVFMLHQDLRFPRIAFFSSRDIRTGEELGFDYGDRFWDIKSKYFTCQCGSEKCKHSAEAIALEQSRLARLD

PRMT1 = PRMT1 (Homo sapiens, UniProt Q99873); assay: Filter-paper methylation assay, IC50 against PRMT1; format: biochemical; details: read-out: IC50 for PRMT1
Chain of PRMT1 (Q99873 10-352 isoform Q99873-3): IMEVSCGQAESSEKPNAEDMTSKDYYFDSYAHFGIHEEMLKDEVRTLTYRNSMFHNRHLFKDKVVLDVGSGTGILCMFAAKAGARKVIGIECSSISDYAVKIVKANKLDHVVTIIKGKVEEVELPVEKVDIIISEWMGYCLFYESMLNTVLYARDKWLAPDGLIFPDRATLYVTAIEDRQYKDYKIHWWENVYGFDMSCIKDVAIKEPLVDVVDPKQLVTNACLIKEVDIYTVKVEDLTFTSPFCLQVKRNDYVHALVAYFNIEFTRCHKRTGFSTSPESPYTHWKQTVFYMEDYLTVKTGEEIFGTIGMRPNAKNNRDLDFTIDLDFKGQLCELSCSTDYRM
Procedure, shortened: as §1

CARM1 = biological target: T5, CARM1 (Homo sapiens, UniProt Q86X55); assay: Filter-paper methylation assay, IC50 against CARM1; format: biochemical; details: read-out: IC50 for CARM1
T5 sequence (Q86X55 19-608): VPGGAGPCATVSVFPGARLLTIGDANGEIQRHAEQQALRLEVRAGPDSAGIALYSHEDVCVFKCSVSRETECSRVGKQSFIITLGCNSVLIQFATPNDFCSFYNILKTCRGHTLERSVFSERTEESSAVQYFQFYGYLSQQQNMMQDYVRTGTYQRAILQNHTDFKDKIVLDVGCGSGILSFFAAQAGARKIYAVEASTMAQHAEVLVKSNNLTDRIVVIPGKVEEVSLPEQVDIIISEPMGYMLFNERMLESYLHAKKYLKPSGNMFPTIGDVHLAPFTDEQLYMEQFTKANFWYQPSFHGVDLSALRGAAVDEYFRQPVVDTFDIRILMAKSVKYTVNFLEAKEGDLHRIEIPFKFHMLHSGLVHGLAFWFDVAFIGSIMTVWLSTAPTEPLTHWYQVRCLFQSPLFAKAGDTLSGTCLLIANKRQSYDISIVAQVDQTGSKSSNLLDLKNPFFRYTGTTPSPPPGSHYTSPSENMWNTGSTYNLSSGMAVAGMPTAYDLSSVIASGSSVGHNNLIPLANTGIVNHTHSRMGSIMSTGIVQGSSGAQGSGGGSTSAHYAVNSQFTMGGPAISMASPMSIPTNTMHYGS

SET8 = biological target: T6, SET8 (Homo sapiens, UniProt Q9NQR1); assay: Filter-paper methylation assay, IC50 against SET8; format: biochemical; details: read-out: IC50 for SET8
T6 sequence (Q9NQR1 232-393 limits assumed): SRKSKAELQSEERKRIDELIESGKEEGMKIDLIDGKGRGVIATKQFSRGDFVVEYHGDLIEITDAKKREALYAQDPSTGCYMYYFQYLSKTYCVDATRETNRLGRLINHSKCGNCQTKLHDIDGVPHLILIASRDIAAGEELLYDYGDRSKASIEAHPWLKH
Procedure, shortened: as §1

SUV39H2 = assay: Filter-paper methylation assay, potency against SUV39H2; format: biochemical, human
Procedure, shortened: as §1

## C[S+](CC[C@H](N)C(=O)[O-])C[C@H]1O[C@@H](n2cnc3c(N)ncnc32)[C@H](O)[C@@H]1O (stereo partly shown) [SAM, S-adenosylmethionine, reference compound]
SETD2 [1]; read-out: Km,SAM of SETD2, absence of Pr-SNF
  Km: 1.21 ± 0.05 µM

## CCCNC(CCC(N)C(=O)O)C[C@H]1O[C@@H](n2cnc3c(N)ncnc32)[C@H](O)[C@@H]1O (stereo partly shown) [3c, N-propyl sinefungin]
SET7/9; read-out: IC50 for SET7/9
  IC50: 2.2 ± 0.4 µM
SETD2 [2]
  preference to SETD2 over other examined methyltransferases: 2~200 fold
GLP
  IC50: > 100 µM
G9a
  IC50: > 100 µM
SETD2 [1]
  enhancement of Kd by presence of SETD2's substrate: 8 fold
SETD2 [1]; factor by which binding of inhibitor or substrate affects binding of the other
  β: 0.12 ± 0.01
SETD2 [1]; read-out: calculated IC50 against SETD2, calculated from kinetic constants
  IC50: 0.6 µM
SETD2 [1]; read-out: βKd to bind SETD2, presence of substrate
  Kd: 0.043 ± 0.004 µM
SETD2 [1]; varied inhibitor, fixed SAM (0.8 μM)
  mechanism of inhibition versus peptide substrate: noncompetitive
SETD2 [1]; varied inhibitor, fixed substrate (4 μM)
  mechanism of inhibition versus SAM cofactor: competitive
PRMT1
  IC50: 9.5 ± 0.4 µM
CARM1
  IC50: 2.96 ± 0.3 µM
SET8
  IC50: > 100 µM

## Nc1ncnc2c1ncn2[C@@H]1O[C@H](C[C@H](CC[C@H](N)C(=O)O)NCc2ccccc2)[C@@H](O)[C@H]1O [3d, N-benzyl sinefungin]
SET7/9
  drop in potency from 3c to 3d on SET7/9: 10~50 fold
SETD2 [2]; fold higher potency
  potency against SETD2 relative to sinefungin 2, 3a and 3b: more than 10 fold
SETD2 [2]
  preference to SETD2 over other examined methyltransferases: 10~100 fold
SUV39H2
  drop in potency from 3c to 3d on SUV39H2: 10~50 fold

Reference: PMC3504124 (Journal of the American Chemical Society, 2012)
